pEC50: −log10 of the molar value. One block for each molecule: values may come before it.
Key:
rat stomach fundus = assay: Gastric contraction assay; conditions: for biological activity in fundus strip contraction: concentrations up to 10μM
3T3L1 adipocytes = assay: Lipolysis assay in 3T3L1 adipocytes; assay type: cell-based, mouse; conditions: with isoproterenol, 3 hours incubation at 37°C
In short: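 Adipocytes at day 8 of differentiation in 6-well plates. Starved 3 h in KRH with 1% BSA, then exposed to test compound with or without agonists/antagonists in KRH with 4% BSA. Media collected and heated at 60°C for 20 min to stop enzyme activity. Cells kept for protein content, or trypsinised for diameter and viability. At least three independent replicates.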

AMPK phosphorylation = assay: AMPK phosphorylation, western blotting in 3T3L1 adipocytes; assay type: cell-based, mouse; conditions: anti-Phospho-AMPK(Thr172) western blot
In short: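 3T3-L1 cells from ATCC, differentiated to adipocytes with fetal bovine serum, dexamethasone, methylisobutylxanthine and insulin. Extracts (about 5×10^5 cells) taken up in SDS reducing sample buffer and run on NuPAGE. Primary antibody overnight at 4°C; tubulin as loading probe; peroxidase-coupled donkey secondaries. Semi-quantitative densitometry; ANOVA with Tukey post hoc tests.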

human C3aR1 = biological target: T1, human C3aR1 (Homo sapiens, UniProt Q16581); assay: β-arrestin recruitment assay in HTLA cells transfected with the C3aR1 receptor; assay type: cell-based; conditions: for EC50 times lower than that of C3a: human C3aR1, relative to C3a
T1 sequence (Q16581 1-482): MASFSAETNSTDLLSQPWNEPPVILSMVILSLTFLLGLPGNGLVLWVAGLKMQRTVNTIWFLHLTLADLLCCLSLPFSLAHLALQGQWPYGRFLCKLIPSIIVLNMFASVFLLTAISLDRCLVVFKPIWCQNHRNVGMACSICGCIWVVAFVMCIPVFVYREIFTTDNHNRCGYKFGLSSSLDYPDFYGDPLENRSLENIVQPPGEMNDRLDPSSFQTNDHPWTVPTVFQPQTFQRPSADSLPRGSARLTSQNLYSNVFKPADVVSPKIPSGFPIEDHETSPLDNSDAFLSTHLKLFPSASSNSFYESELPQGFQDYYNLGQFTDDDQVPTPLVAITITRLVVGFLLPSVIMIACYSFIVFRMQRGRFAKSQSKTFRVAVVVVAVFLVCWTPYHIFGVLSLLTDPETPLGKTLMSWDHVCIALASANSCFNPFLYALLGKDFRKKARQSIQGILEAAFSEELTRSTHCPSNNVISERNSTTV

C3aR1 receptor = assay: Photoaffinity cross-linking of modified TLQP-21 peptide; assay type: binding, mouse; conditions: membranes from 3T3 cells, UV 365 nm 30 min; Figure 1B

Molecule: TLQPPASSRRR [TLQP-11]
biological activity in fundus strip contraction (rat stomach fundus): zero response

Molecule: TLQPPASSRRRHFHHALPPAA [R21A]
potentiation of isoproterenol-induced lipolysis (3T3L1 adipocytes): does not potentiate
potentiation of AMPK phosphorylation (AMPK phosphorylation): does not potentiate
biological activity in fundus strip contraction (rat stomach fundus): complete loss of activity
block of the activity of a subsequent infusion of TLQP-21 (C3aR1 antagonism) (rat stomach fundus; fundus strips, mutant given before TLQP-21): does not block

EC50 times lower than that of C3a (human C3aR1): approximately 22 times
Molecule: CC(C)C[C@H](NC(=O)[C@H](C)NC(=O)[C@H](CO)NC(=O)[C@@H]1CCCN1C(=O)[C@@H]1CCCN1C(=O)[C@H](CCC(N)=O)NC(=O)[C@H](CC(C)C)NC(=O)[C@@H](N)[C@@H](C)O)C(=O)N[C@@H](CCCNC(=N)N)C(=O)N[C@@H](CCCNC(=N)N)C(=O)N[C@@H](CCCNC(=N)N)C(=O)N[C@@H](Cc1c[nH]cn1)C(=O)N[C@@H](Cc1ccc(O)cc1)C(=O)N[C@@H](Cc1c[nH]cn1)C(=O)N[C@@H](Cc1c[nH]cn1)C(=O)N[C@@H](C)C(=O)N[C@@H](CC(C)C)C(=O)N1CCC[C@H]1C(=O)N1CCC[C@H]1C(=O)N[C@@H](CO)C(=O)N[C@@H](CCCNC(=N)N)C(=O)O [human TLQP-21]

Molecule: HFHHALPPAR [HFHH-10]
biological activity (response) in fundus strip contraction (rat stomach fundus; 3μM, compared to mouse TLQP-21): ~ 3%
biological activity (response) in fundus strip contraction (rat stomach fundus; 6μM): 62%
biological activity (response) in fundus strip contraction (rat stomach fundus; 10μM): 75%

Molecule: CC(C)C[C@H](NC(=O)[C@@H](N)[C@@H](C)O)C(=O)N[C@@H](CCC(N)=O)C(=O)N1CCC[C@H]1C(=O)N1CCC[C@H]1C(=O)N[C@@H](C)C(=O)N[C@@H](CO)C(=O)N[C@@H](CO)C(=O)N[C@@H](CCCNC(=N)N)C(=O)N[C@@H](CCCNC(=N)N)C(=O)N[C@@H](CCCNC(=N)N)C(=O)N[C@@H](Cc1c[nH]cn1)C(=O)N[C@@H](Cc1ccccc1)C(=O)N[C@@H](Cc1c[nH]cn1)C(=O)N[C@@H](Cc1c[nH]cn1)C(=O)N[C@@H](C)C(=O)N[C@@H](CC(C)C)C(=O)N1CCC[C@H]1C(=O)N1CCC[C@H]1C(=O)N[C@@H](C)C(=O)N[C@@H](CCCNC(=N)N)C(=O)O [TLQP-21]
EC50 times lower than that of C3a (human C3aR1): approximately 3 times

Molecule: C3a: human C3a peptide, first ligand identified for the C3aR1 [reference compound]
pEC50 (human C3aR1; HTLA cells transfected with human C3aR1, Figure 1C): 5.52

Molecule: N=C(N)NCCC[C@H](NC(=O)COCC(c1ccccc1)c1ccccc1)C(=O)O [SB290157]
cross-linking efficiency of modified TLQP-21 peptide in presence of antagonist (C3aR1 receptor): substantial reduction

Molecule: TLQPPASSRRRHFHHALAPAR [P18A]
biological activity (response) in fundus strip contraction (rat stomach fundus; 3μM, compared to mouse TLQP-21): ~ 65%

Molecule: TLQPPASSRRRHFHHALPAAR [P19A]
biological activity (response) in fundus strip contraction (rat stomach fundus; 3μM, compared to mouse TLQP-21): 19%
biological activity (response) in fundus strip contraction (rat stomach fundus; 6μM): 35%
